This is a sample that favours compounds with a hit; in the whole collection about 2.1% have one here.
MIN6 prolif – MIN6 beta-cell proliferation induction; 0.29% of 330,000 active; proliferation, % at 10 µM; AID 2380; MIN6 cells proliferation, ATPlite luminescence, 48 h; cells starved in 0.2% serum; 100% = growth in 10% serum;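 active = compounds whose signal lies at least 3.5 SD above the mean of all wells on their plate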;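 note: 0% = DMSO-treated cells in low-serum medium and 100% = 10% serum control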
TLR4 MyD88 comp – inhibitors of human TLR4-MyD88 binding | O00206+Q99836 | HeLa CL3-4 TLR4/MyD88 BLA complementation, FRET ratio | inhibition, % at 8.4 µM | 0.18% of 200,000 active; in the data active = inhibition above about 25%;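 note: 0% = vehicle and 100% = reference inhibitor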
TLR9-MyD88 block – inhibitors of human TLR9-MyD88 binding | CHO BLA complementation TLR9-MyD88, CCF4 FRET ratio | 0.21% of 340,000 active | Q9NR96+Q99836 | inhibition, % at 4.98 µM | AID 504734;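 active = inhibition above the mean over all tested compounds plus 3 SD, cut at about 21% in these data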;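 note: 0% = DMSO only wells and 100% = clavulanate BLA inhibitor control wells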
NOD2-RIPK2 inh – blocks binding of human NOD2 to RIPK2 | CHO BLA complementation NOD2-RIPK2, CCF4 ratio | inhibition, % at 4.98 µM | AID 624267 | 0.38% of 360,000 active | O43353; in the data active = inhibition above about 21%;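 note: 0% = vehicle only and 100% = reference blocker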
MC4R ag barr – agonists of human melanocortin 4 receptor (MC4R) beta-arrestin; P32245; U2OS MC4R beta-arrestin complementation, luminescence; percent of melanotan II response, DMSO zero; activation, % at 8.9 µM; 0.98% of 360,000 active;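 active = activation above a per-plate cutoff, the mean activation of sample wells on that plate plus 3 SD, cut at about 8% in these data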
Target sequence (P32245 whole entry, looked up): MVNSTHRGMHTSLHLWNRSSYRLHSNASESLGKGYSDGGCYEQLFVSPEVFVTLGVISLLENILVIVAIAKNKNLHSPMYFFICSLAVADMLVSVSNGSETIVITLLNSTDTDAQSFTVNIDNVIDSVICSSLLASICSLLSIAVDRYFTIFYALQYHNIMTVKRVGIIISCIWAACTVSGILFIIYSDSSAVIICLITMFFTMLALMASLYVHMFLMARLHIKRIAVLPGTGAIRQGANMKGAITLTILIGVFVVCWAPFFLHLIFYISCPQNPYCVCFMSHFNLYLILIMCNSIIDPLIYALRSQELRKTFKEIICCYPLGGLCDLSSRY
MC4R antag cAMP – blocks human MC4R cAMP signaling; P32245; MC4R-expressing cells, MTII-stimulated cAMP, LANCE TR-FRET; inhibition, % at 6.5 µM; 0.48% of 360,000 active; AID 540295;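 active = inhibition above its plate's cutoff, the mean of tested wells on that plate plus 3 SD, cut at about 29% in these data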;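 note: 0% = Melanotan II alone and 100% = Melanotan II plus saturating MCL0020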
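Test system: U2OS cells stably expressing human melanocortin 4 receptor (MC4R); also added: Melanotan II challenge; compound: 6.5 µM single dose; timing: 30-min compound preincubation, 1-h Melanotan II challenge, 1-h detection, room temperature; signal: Eu-cAMP/anti-cAMP TR-FRET, emission 671 nm; repeats: one well per compound, no replicates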
MC4R barr ag – human MC4R beta-arrestin agonism confirmation; 31% of 2,400 active; U2OS MC4R beta-arrestin recruitment, luminescence; scaled DMSO 0%, Melanotan II 100%; activation, % at 8.9 µM; shares compounds with MC4R ag barr;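 active = mean activation across replicates above the hit cutoff set in the earlier primary screen, cut at about 8% in these data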
MOR-DOR barr ag – counter-screen for MC4R agonists: agonists of mu-delta opioid heterodimer. shares compounds with MC4R ag barr. U2OS PathHunter beta-arrestin, beta-gal luminescence; percent of deltorphin B response, DMSO zero. activation, % at 9.2 µM. 5.8% of 2,400 active. AID 602194;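 active = mean activation across replicates exceeds the hit threshold derived in the earlier primary screen, cut at about 18% in these data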;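 note: 100% = deltorphin B at 0.9 µM final and 0% = DMSO alone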
Numbers without * were called inactive; nt = no result given; ! = a repeat was not active.

SMILES | MIN6 prolif | TLR4 MyD88 comp | TLR9-MyD88 block | NOD2-RIPK2 inh | MC4R ag barr | MC4R antag cAMP | MC4R barr ag | MOR-DOR barr ag
O=C(COC(=O)c1nc(Cl)ccc1Cl)c1ccc[nH]1 | 1 | nt | 3 | -7 | 5 | 19 | nt | nt
O=C(CCNC(=O)c1ccccc1)OCN1C(=O)c2ccccc2C1=O | 3 | -8 | 4 | -3 | 0 | 3 | nt | nt
CC(C)(C)C1CCC(=NNC(=O)c2cc3c(s2)CCCC3)CC1 (configuration not stated) | 1 | 6 | 4 | -8 | 0 | 5 | nt | nt
CC(Oc1ccc(Br)cc1)C(=O)NCC1(N2CCCCC2)CCCCC1 (configuration not stated) | -3 | nt | -7 | -3 | -1 | -6 | nt | nt
O=C(Cc1cccs1)Nc1nnc(SCc2cccc3ccccc23)s1 | 0 | -4 | 4 | -1 | 12* | 3 | 3 | 3
CCOC(=O)/C(=N\Nc1ccc(C(C)=O)cc1)c1csc(Nc2ccccc2)n1 | -2 | 5 | 8 | -7 | 21* | 21 | 13* | 4
Clc1ccc(CNCc2cccs2)c(Cl)c1 | 0 | -5 | -5 | -5 | 11* | 14 | 2 | 4
CCOc1ccc(N(CC(=O)Nc2ccc(F)c(F)c2)S(=O)(=O)c2c(C)noc2C)cc1 | -5 | 3 | 6 | -8 | 9.6* | -1 | 1 | 7
CCC(=O)N1CCc2cc(S(=O)(=O)NC(C(=O)NC3CCCc4ccccc43)C(C)C)ccc21 (configuration not stated) | 0 | -9 | -8 | -12 | 0 | 7 | nt | nt
O=C(CSc1n[nH]c(-c2ccccc2)n1)N1CCOCC1 | -1 | nt | 3 | -9 | -1 | 6 | nt | nt
COc1cccc(C(N)c2nc(-c3csc4ccccc34)cs2)c1 (configuration not stated) | nt | nt | nt | -3 | 1 | -4 | nt | nt
COc1ccc(CCNc2ccc(C(CC(N)=O)NC(=O)c3cc(C)cc(C)c3)cc2[N+](=O)[O-])cc1 (configuration not stated) | -5 | nt | -7 | -5 | -1 | 9 | nt | nt
Cc1ccccc1OCc1n(CC(=O)OC2CC(C)CCC2C(C)C)c2ccccc2[n+]1C (configuration not stated) | -5 | 11 | 6 | 1 | 23* | -3 | 41* | 27*
CCCCCCCCCCCCCCCC(=O)NCCO | -1 | nt | 1 | -2 | 12* | 3 | 0 | 2
CCOc1ccc(NC(=O)CN2C(=O)COc3ccccc32)cc1 | -1 | nt | 0 | -12 | 0 | 7 | nt | nt
CCc1c(C(=O)Nc2cc(C)ccc2OC)[nH]c(C)c1C(C)=O | -1 | -3 | -17 | 3 | 11* | 3 | 10* | 6
CC1(C)NC(=O)N(CCC(=O)Nc2ccc(C(C)(C)C)cc2)C1=O | nt | nt | 9 | -3 | 0 | 6 | nt | nt
CSc1ccccc1NC(=O)Nc1cccc(Cl)c1Cl | -2 | 1 | -2 | -7 | 16* | -1 | 9.2* | 9
NC1=NC(=O)/C(=C/c2c(OS(=O)(=O)c3ccc(Cl)cc3)ccc3ccccc23)S1 | 0 | 0 | 0 | -1 | 9.6* | 7 | 2 | 5
COc1ccc(C(=O)Nc2cccc([N+](=O)[O-])c2)cc1Br | -3 | -29 | 13 | -5 | 22* | -10 | 8.9* | 13
Cc1cccc(NC(=O)CC2c3ccccc3Oc3ccccc32)c1 | -3 | 7 | 5 | -7 | 1 | 2 | nt | nt
O=c1sc(N2CCN(c3ccccc3F)CC2)nc2ccsc12 | -1 | -10 | 5 | -10 | 6 | 4 | nt | nt
CCOC(=O)c1c(CSc2ccc(CC)cc2)oc2ccc(O)c(CN(C)C)c12 | -7 | nt | -3 | 12 | 20* | 2 | 15* | 12
Cc1cccc(CN2CCc3c([nH]c4ccccc34)C2C(C)(C)C)n1 (configuration not stated) | -2 | nt | 0 | 2 | 0 | 1 | nt | nt
O=C(O)c1cccnc1SCC(=O)C12CC3CC(CC(C3)C1)C2 | -1 | nt | 2 | 8 | -1 | 11 | nt | nt
SMILES | MIN6 prolif | TLR4 MyD88 comp | TLR9-MyD88 block | NOD2-RIPK2 inh | MC4R ag barr | MC4R antag cAMP | MC4R barr ag | MOR-DOR barr ag
CCC(C)c1ccc(S(=O)(=O)N2CCN3CCCC3C2)cc1 (configuration not stated) | -1 | nt | -9 | -4 | 0 | -6 | nt | nt
Cc1csc(=O)n1CCC(=O)OCC(=O)Nc1cc([N+](=O)[O-])ccc1Cl | 0 | nt | -3 | 4 | -3 | 15 | nt | nt
C[C@H]1CN([C@@H](C)CO)C(=O)c2cc(Br)cnc2O[C@@H]1CN(C)S(=O)(=O)c1ccccc1 | nt | nt | 1 | -7 | -1 | -1 | nt | nt
Cc1c(C(=O)Nc2ccc(-c3nnc4n3CCCCC4)cc2)oc2c1ccc1ccccc12 | 0 | 6 | 0 | 2 | 11* | 13 | 6 | 3
COc1cccc(/C=N/Nc2ccc([N+](=O)[O-])cn2)c1O | -5 | nt | 12 | 5 | 23* | -3 | 15* | 5
CC(C)c1ccc(S(=O)(=O)N2CCN(C(=O)CN3C(=O)c4ccccc4C3=O)CC2)cc1 | -4 | nt | 1 | -4 | 0 | 3 | nt | nt
Cc1ccc2nc(-c3cccc(NS(C)(=O)=O)c3)cc(-c3ccccc3)c2c1 | -5 | 7 | 2 | 6 | 11* | 0 | 7 | 3
CCOC(=O)CNC(=O)CCCCCC(=O)NCC(=O)OCC | -1 | 1 | 1 | 3 | 0 | 9 | nt | nt
CCNc1ccc(C(=O)OCC(=O)Nc2cc(C)on2)cc1[N+](=O)[O-] | 3 | nt | -7 | 8 | -1 | -4 | nt | nt
Cc1noc(C)c1COc1ccccc1C(=O)N(C)Cc1ccc(C(C)(C)C)cc1 | -6 | nt | 2 | -6 | 1 | -5 | nt | nt
CN(C)CCN(C)C1CN(C2CCCC2)S(=O)(=O)C1 (configuration not stated) | nt | nt | nt | 2 | nt | nt | nt | nt
NC(Cc1ccc(C(F)(F)F)cc1)c1csc(Nc2ccc(C(=O)c3ccccc3)cc2)n1 (configuration not stated) | nt | nt | nt | 9 | 13* | 7 | 14* | 14
COc1cccc(CNC(=O)COC(=O)CCCNC(=O)c2ccc(Cl)cc2)c1 | 0 | nt | 5 | -8 | 0 | 5 | nt | nt
O=C(CSc1nc(-c2ccccc2)cs1)Nc1nccs1 | -1 | 4 | -1 | 5 | 19* | -5 | 0 | 9
O=C(Nc1ccc(F)cc1F)c1c(C(F)(F)F)ccnc1Oc1ccc(Cl)cc1 | -2 | nt | -7 | -9 | 3 | 3 | nt | nt

Screens (PubChem BioAssay)
